Reference: ChEMBL document CHEMBL1148464, “Cytotoxic activity of metal complexes of biogenic polyamines: polynuclear platinum(II) chelates” (J Med Chem, 2004)

How the values were obtained:
Type in all cases: functional, cell-based
[1] = tested on: HSC-3; assay: Cytotoxic potency against human HSC-3 cell line expressed as inhibitory concentration
Summary of the method: (§1)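 Adherent cells grown in high-glucose DMEM with 10% FCS, harvested with trypsin/EDTA. Seeded at 3 × 10^5 cells/mL; drug at 5–150 µM added after 24 h, 37 °C. IC50 derived from 72 h exposure dose-response curves; only effects persisting 3 days after drug removal reported. Trypan blue counts plus MTT and Alamar blue viability readouts, triplicate.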

[2] = tested on: HeLa; assay: Cytotoxic potency against human HeLa cell line expressed as inhibitory concentration
Summary of the method: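 Monolayers in high-glucose DMEM with 10% FCS, harvested with an EDTA/PBS dissociation medium. Plated at 3 × 10^5 cells/mL, dosed 24 h later with 5–150 µM at 37 °C. IC50 from 72 h dose-response curves, irreversible effects only (3-day drug-free recovery). Measured by Trypan blue exclusion, MTT (570 nm) and Alamar blue (570/600 nm) assays, in triplicate.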

[3] = tested on: MOLT-3; assay: Cytotoxic potency against human MOLT-3 cell line expressed as inhibitory concentration
Summary of the method: (§2)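 Suspension cultures in RPMI-1640 with 25 mM HEPES and 10% FCS, seeded at 3 × 10^5 cells/mL; drug (5–150 µM) added 24 h later, 37 °C. IC50 taken from dose-response curves after 72 h exposure, counting irreversible effects only (drug washed out, 3 further days). Read-out by Trypan blue exclusion, MTT (4 h, 570 nm) and Alamar blue (8 h, 570/600 nm); triplicate.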

[4] = tested on: THP-1; assay: Cytotoxic potency against human THP-1 cell line expressed as inhibitory concentration; summary of the method: as §2
[5] = tested on: L132; assay: Cytotoxic potency against human L-132 cell line expressed as inhibitory concentration; summary of the method: as §1

Sequence	IC50 [1]	IC50 [2]	IC50 [3]	IC50 [4]	IC50 [5]
CARBOPLATIN	3000 nM				
CISPLATIN	7000 nM	2000 nM	4000 nM	2000 nM	2000 nM
